Experimental data reported in ChEMBL document CHEMBL1131229, “Synthesis, rotamer orientation, and calcium channel modulation activities of alkyl and 2-phenethyl 1,4-dihydro-2,6-dimethyl-3-nitro-4-(3- or 6-substituted-2-pyridyl)-5-pyridinecarboxylates” (J Med Chem, 1998).

Tests used:
Cavia porcellus [1] = species: Cavia porcellus; assay: Percent decrease in tonic contractile response in guinea pig ileal longitudinal smooth muscle.; format: functional; conditions: Muscle tissue
In short: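 Guinea pig ileum longitudinal smooth muscle, tonic (slow) contraction evoked by carbachol at 1.6 × 10^-7 M (muscarinic, Ca²⁺-dependent). Test compound applied over a dose range. Concentration giving 50% inhibition (IC50 ± SEM, n = 3-18) read graphically from the dose-response curve.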

Cavia porcellus [2] = species: Cavia porcellus; assay: Calcium channel agonist activity as percent increase in tonic contractile response in guinea pig left atrium; format: functional; conditions: Cardiac atrium
In short: (§1)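 Racemic test compounds on isolated guinea pig left atrium, scored as positive inotropic (contractile) response. Dose-response curves constructed. EC50 (± SEM) taken graphically as the molar concentration producing 50% of the maximum contractile increase; number of experiments reported.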

Cavia porcellus [3] = species: Cavia porcellus; assay: Calcium channel agonist activity as percent increase in tonic contractile response in guinea pig left atrium, Weak agonist; format: functional, Cardiac atrium; in short: as §1
Cavia porcellus [4] = species: Cavia porcellus; assay: Calcium channel agonist activity as percent increase in tonic contractile response in guinea pig left atrium, Weak antagonist; format: functional, Cardiac atrium

Row | Compound | IC50 (Cavia porcellus [1]) [µM] | other results
1 | CC1=NC(C)=C([N+](=O)[O-])C(c2cccc([N+](=O)[O-])n2)/C1=C(/O)OCCc1ccccc1 (centres undefined) | 4.74 | –
2 | CC1=NC(C)=C([N+](=O)[O-])C(c2ncccc2C)/C1=C(/O)OC(C)C (centres undefined) | 2.82 | EC50 (Cavia porcellus [2]): 9.97 µM
3 | CC1=NC(C)=C([N+](=O)[O-])C(c2cccc(C)n2)/C1=C(/O)OC(C)C (centres undefined) | 25.1 | EC50 (Cavia porcellus [2]): 1.81 µM
4 | CO/C(O)=C1/C(C)=NC(C)=C([N+](=O)[O-])C1c1cccc(C)n1 (centres undefined) | 2.29 | EC50 (Cavia porcellus [3]): Partial agonist
5 | CC1=NC(C)=C([N+](=O)[O-])C(c2cccc(Cl)n2)/C1=C(/O)OC(C)C (centres undefined) | 16.7 | EC50 (Cavia porcellus [2]): 5.96 µM
6 | CC1=NC(C)=C([N+](=O)[O-])C(c2cccc(C(F)(F)F)n2)/C1=C(/O)OCCc1ccccc1 (centres undefined) | 1.41 | –
7 | CC1=NC(C)=C([N+](=O)[O-])C(c2ncccc2[N+](=O)[O-])/C1=C(/O)OC(C)C (centres undefined) | 3.77 | EC50 (Cavia porcellus [4]): Partial antagonist
8 | CCO/C(O)=C1/C(C)=NC(C)=C([N+](=O)[O-])C1c1cccc(C)n1 (centres undefined) | 17.2 | EC50 (Cavia porcellus [2]): 12.3 µM
9 | COC(=O)C1=C(C)NC(C)=C(C(=O)OC)C1c1ccccc1[N+](=O)[O-] [NIFEDIPINE] | 0.014 | –

Now from value to molecule, other results behind:

Row | IC50 (Cavia porcellus [1]) [µM] | Compound | other results
10 | 3.35 | CC1=NC(C)=C([N+](=O)[O-])C(c2ncccc2-c2ccccc2)/C1=C(/O)OCCc1ccccc1 (centres undefined) | –
11 | 0.639 | CC1=NC(C)=C([N+](=O)[O-])C(c2ccccn2)/C1=C(/O)OCCc1ccccc1 (centres undefined) | –
12 | 5.17 | CC1=NC(C)=C([N+](=O)[O-])C(c2ncccc2Cl)/C1=C(/O)OCCc1ccccc1 (centres undefined) | –
13 | 5.43 | CC1=NC(C)=C([N+](=O)[O-])C(c2ncccc2C)/C1=C(/O)OCCc1ccccc1 (centres undefined) | –
14 | 1.51 | CC1=NC(C)=C([N+](=O)[O-])C(c2cccc(Cl)n2)/C1=C(/O)OCCc1ccccc1 (centres undefined) | –
15 | > 59.8 | CC1=NC(C)=C([N+](=O)[O-])C(c2ncccc2C(F)(F)F)/C1=C(/O)OCCc1ccccc1 (centres undefined) | –
16 | 77.7 | CC1=NC(C)=C([N+](=O)[O-])C(c2ncccc2[N+](=O)[O-])/C1=C(/O)OCCc1ccccc1 (centres undefined) | –
17 | 9.98 | CC1=NC(C)=C([N+](=O)[O-])C(c2cccc(C)n2)/C1=C(/O)OCCc1ccccc1 (centres undefined) | –
18 | 8.38 | CC1=NC(C)=C([N+](=O)[O-])C(c2cccc(-c3ccccc3)n2)/C1=C(/O)OCCc1ccccc1 (centres undefined) | –
